Compound activity from PubChem BioAssay.
PfGluPho inh – PfG6PD enzyme inhibitors, primary screen, biochemical, fluorescence intensity, uHTS; glucose-6-phosphate dehydrogenase-6-phosphogluconolactonase (Plasmodium falciparum 3D7); PfGluPho enzyme, NADPH resazurin-diaphorase fluorescence; inhibition, % at 20 µM; 350,000 compounds, 0.78% hits; AID 504690, 2011;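 active = inhibition reaching at least a set limit at 20 µM in the primary screen, cut at about 59% in these data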;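 also: 0% = DMSO wells with substrate and 100% = DMSO wells lacking glucose-6-phosphate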
MC4R ag barr – MC4R agonists recruiting beta-arrestin, primary screen, cell-based, luminescence, agonist arm of biased-ligand search. Melanocortin receptor 4 (Homo sapiens), P32245. U2OS MC4R beta-arrestin complementation; percent of melanotan II response, DMSO zero. activation, % at 8.9 µM. 360,000 compounds, 0.98% hits;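 active = activation above a per-plate cutoff, the mean activation of sample wells on that plate plus 3 SD, cut at about 8% in these data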
Target sequence (P32245 whole entry, looked up): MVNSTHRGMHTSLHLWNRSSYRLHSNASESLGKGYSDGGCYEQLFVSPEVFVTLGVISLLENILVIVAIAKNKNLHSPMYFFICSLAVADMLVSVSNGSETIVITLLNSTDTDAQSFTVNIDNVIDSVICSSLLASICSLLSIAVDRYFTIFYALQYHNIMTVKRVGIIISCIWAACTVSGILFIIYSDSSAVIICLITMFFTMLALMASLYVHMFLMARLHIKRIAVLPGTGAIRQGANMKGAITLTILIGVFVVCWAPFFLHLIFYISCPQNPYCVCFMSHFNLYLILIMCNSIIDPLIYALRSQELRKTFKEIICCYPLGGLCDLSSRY
ABHD5-PLIN5 inh – ABHD5-PLIN5 interaction inhibitors, primary screen, cell lysate, split luciferase complementation, luminescence | Perilipin-5 (Homo sapiens) + 1-acylglycerol-3-phosphate O-acyltransferase ABHD5 (Homo … | AID 602281, 2012 | Split G. princeps luciferase complementation, 4 h | inhibition, % at 4 µM | 360,000 compounds, 0.78% hits;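 active = inhibition above the mean inhibition across every tested compound plus 3 SD, cut at about 22% in these data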;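 also: 0% = DMSO only wells and the 100% control is not disclosed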
B2AR ag – beta2AR agonists driving receptor internalization, primary screen, cell-based, FAP fluorogen, flow cytometry. Beta-2 adrenergic receptor (Homo sapiens), P07550. Am2.2-beta2AR cells. response, % (concentration not given with the values). 340,000 compounds, 0.43% hits;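 active = response above a set limit, near 3 SD of response in nonfluorescent compounds, cut at about 42% in these data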
MC4R antagonist – MC4R antagonists of cAMP signaling, primary screen, cell-based, TR-FRET, antagonist arm of biased-ligand search; Melanocortin receptor 4 (Homo sapiens), P32245; MC4R-expressing cells, MTII-stimulated cAMP, LANCE TR-FRET; inhibition, % at 6.5 µM; 360,000 compounds, 0.48% hits; AID 540295, 2011;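 active = inhibition above its plate's cutoff, the mean of tested wells on that plate plus 3 SD, cut at about 29% in these data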;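 also: 0% = Melanotan II alone and 100% = Melanotan II plus saturating MCL0020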
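Assay system: U2OS cells stably expressing human melanocortin 4 receptor (MC4R) / Dosing: 6.5 µM / Timing: compound 30 min, challenge 1 h, detection 1 h / Measured by: Eu-cAMP/anti-cAMP TR-FRET, emission 671 nm / Replicates: singlicate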
B2AR ag CP1 – beta2AR agonists via receptor internalization, confirmation, cell-based, FAP fluorogen, flow cytometry, single point, cherry pick 1 | shares compounds with B2AR ag | Am2.2-beta2AR cells, FAP surface receptor; hits give low values | percent response (surface receptor), % at 10 µM | 1,100 compounds, 25% hits;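 active = surface receptor percent response at or below 58%, roughly 3 SD from nonfluorescent compounds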
FAP fluor counter – counter-screen for beta-2AR agonists: fluorescence in Am2.2 cells; shares compounds with B2AR ag; AID 588765; 1,100 tested, under 10 active; FAP fluorogen flow cytometry, fluorescence counterscreen; hits give low values; calls only at 10 µM;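 active = percent response below a set limit in fluorescence channel 1 and below 50% in channel 8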
U2OS cAMP counter – nonselective cAMP signaling inhibitors, parental cells, counter-screen for MC4R biased antagonist project, cell-based, TR-FRET, U2OS, forskolin, triplicate; shares compounds with MC4R antagonist; LANCE TR-FRET; inhibition, % at 6.5 µM; 1,600 compounds, 26% hits; AID 602193, 2012;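 active = mean inhibition over triplicates above the low-control well mean plus 3 SD, set per campaign, cut at about 13% in these data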;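 also: signal is single emission at 671 nm which falls as cellular cAMP rises; 0% = forskolin-stimulated wells and 100% = buffer without forskolin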
MC4R cAMP antag – MC4R cAMP antagonists, retest, confirmation, cell-based, TR-FRET. AID 602195, 2012. MC4R-expressing cells, MTII-stimulated cAMP. inhibition, % at 6.5 µM. 1,600 compounds, 27% hits. shares compounds with MC4R antagonist; in the data active = inhibition above about 29%;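 also: 0% = agonist stimulated wells alone and 100% = agonist stimulated wells plus saturating reference antagonist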
MC4R barr conf – MC4R beta-arrestin agonists, retest, confirmation, cell-based, luminescence, U2OS | U2OS MC4R beta-arrestin recruitment; scaled DMSO 0%, Melanotan II 100% | activation, % at 8.9 µM | shares compounds with MC4R ag barr | AID 602192, 2012 | 2,400 compounds, 31% hits;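 active = mean activation across replicates above the hit cutoff set in the earlier primary screen, cut at about 8% in these data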
MOR-DOR barr ag – agonists of MOR-DOR heterodimerization, counter-screen for MC4R biased agonist project, cell-based, luminescence; shares compounds with MC4R ag barr; U2OS PathHunter beta-arrestin, beta-gal luminescence; percent of deltorphin B response, DMSO zero; activation, % at 9.2 µM; 2,400 compounds, 5.8% hits; AID 602194, 2012;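 active = mean activation across replicates exceeds the hit threshold derived in the earlier primary screen, cut at about 18% in these data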;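 also: 100% = deltorphin B at 0.9 µM final and 0% = DMSO alone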
* hit, by the source's call; i = inactive; x = not tested or not shown; ! = repeats disagree. This is a sample that favours compounds with a hit; in the whole collection about 3% have one here.

SMILES | PfGluPho inh | MC4R ag barr | ABHD5-PLIN5 inh | B2AR ag | MC4R antagonist | B2AR ag CP1 | FAP fluor counter | MC4R barr conf | MOR-DOR barr ag | others
CCS(=O)(=O)c1ncc(Cl)c(C(=O)Nc2ccc(S(=O)(=O)N3CCCC(C)C3)cc2)n1 (centres undefined) | 36 | -4 | 13 | 47* | 41* | 69 | i | x | x | U2OS cAMP counter=-41;MC4R cAMP antag=20
CC1(C(=O)NCC2CC2)CCN1C(=O)C1(c2ccccc2)CC1 (centres undefined) | x | -3 | -2 | x | -7 | x | x | x | x
CCOc1ccccc1CNC(=O)C1CCN(c2nnc(C)c3c(C)n(-c4ccc(C)cc4)nc23)CC1 | 12 | 10* | 17 | 53* | 3 | 24* | i | 4 | 9
CSc1ccc2c(c1)C(N1CCN(C)CC1)Cc1ccccc1S2 (centres undefined) | 3 | 11*! | 14 | 61*! | -1 | 97 | i | 6 | 8
CN(c1cccc2cccnc12)S(=O)(=O)c1ccccc1 | 19 | -1 | 3 | -2 | -4 | 102 | i | x | x
COc1cc(NC(=O)c2csc(-c3ccncc3)n2)cc(C(=O)Nc2cccc(C(F)(F)F)c2)c1 | 19 | 2 | 6 | 60* | 39*! | 86 | i | x | x | U2OS cAMP counter=0;MC4R cAMP antag=4
O=C(CN1C(=O)/C(=C/c2ccccc2)Sc2ccccc21)NCCCN1CCOCC1 | 8 | -2 | 3 | -7 | -2 | x | x | x | x
C[C@@H]1ON(C)[C@H]2C[C@H]3c4[nH]c5ccccc5c4CCN3C(=O)[C@@H]12 | -10 | 0 | 1 | x | 6 | x | x | x | x
O=C1CC(c2cc(Br)ccc2F)c2cc3c(cc2N1)CCC3 (centres undefined) | -3 | 16* | 5 | 56* | -22 | 95 | i | 3 | 4
CCCNS(=O)(=O)c1cccc(C(=O)NC2CCCc3ccccc32)c1 (centres undefined) | -2 | 0 | -4 | 6 | 14 | x | x | x | x
NC(=O)c1nc[nH]c1C(=O)Nc1cccc(C(F)(F)F)c1 | 10 | 0 | 0 | -5 | 3 | x | x | x | x
CCOc1cc(CNCCc2ccc(S(N)(=O)=O)cc2)ccc1OCc1ccc(Cl)cc1 | 18 | 12* | 28* | 50* | 3 | 31* | i | 71* | 58*
Cc1cccc(N(C)S(=O)(=O)c2ccc(-c3cnc(C4CC4)o3)cc2)c1 | -12 | -4 | -2 | 23 | -16 | x | x | x | x
